Test results from ChEMBL document CHEMBL1121711, “Novel peptidoaminobenzophenones, terminal N-substituted peptidoaminobenzophenones, and N-(acylglycyl)aminobenzophenones as open-ring derivatives of benzodiazepines” (J Med Chem, 1981).

Key:
[1] = tested on: Mus musculus; assay: Compound was tested for antagonism of pentylenetetrazole-induced convulsion in mice by oral administration.; format: functional
Method in brief: (§1)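 Compounds given orally as an aqueous arabic gum suspension to groups of five mice; 60 min after dosing, pentylenetetrazole 125 mg/kg given subcutaneously. Animals observed 2 h for convulsion and death; dose protecting 50% (ED50) estimated graphically.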

[2] = tested on: Mus musculus; assay: Muscle relaxation activity using the rotarod performance test in mice by oral administration.; format: functional
Method in brief: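 Groups of five mice dosed orally with compound suspended in aqueous arabic gum. At 60 min post-dose each mouse placed on a 3 cm diameter wooden rod turning at 5 rpm; falls within 2 min counted. ED50 estimated graphically.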

[3] = Acute toxicity expressed as LD50 in mice after oral administration.; format: organism-based; details: mouse, in vivo
Method in brief: (§2)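 Mice dosed orally as a suspension in aqueous arabic gum, groups of one to three animals; acute toxicity judged on day 7 after dosing. Values for the three reference benzodiazepines derived by the probit method.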

[4] = tested on: Mus musculus; assay: Antagonism of pentylenetetrazole-induced convulsion in mice by oral administration.; format: functional; method in brief: as §1
[5] = Acute toxicity of compound expressed as LD50 was measured in mice after oral administration.; format: organism-based; details: mouse, in vivo; method in brief: as §2

| SMILES | ED50 [1] | ED50 [2] | LD50 [3] | ED50 [4] | LD50 [5] |
| --- | --- | --- | --- | --- | --- |
| CN(C(=O)CNC(=O)CN)c1ccc([N+](=O)[O-])cc1C(=O)c1ccccc1Cl | 0.32 mg/kg | 10 mg/kg | – | – | – |
| CCCCCC(=O)NCC(=O)N(C)c1ccc(Cl)cc1C(=O)c1ccccc1Cl | – | 90 mg/kg | > 1000 mg/kg | 1.9 mg/kg | – |
| CCCCCCCCCCCCCCCC(=O)NCC(=O)N(C)c1ccc(Cl)cc1C(=O)c1ccccc1Cl | – | > 100 mg/kg | – | > 100 mg/kg | > 1000 mg/kg |
| NCC(=O)NCC(=O)Nc1ccc([N+](=O)[O-])cc1C(=O)c1ccccc1Cl | – | 63.9 mg/kg | – | 2.64 mg/kg | 750 mg/kg |
| CC(NC(=O)CN)C(=O)N(C)c1ccc(Cl)cc1C(=O)c1ccccc1Cl (stereo not given) | – | 8.5 mg/kg | 750 mg/kg | 0.47 mg/kg | – |
| CCCC(=O)NCC(=O)N(C)c1ccc(Cl)cc1C(=O)c1ccccc1Cl | – | 55.2 mg/kg | > 1000 mg/kg | 0.98 mg/kg | – |
| CN(C(=O)CNC(=O)c1ccccc1)c1ccc(Cl)cc1C(=O)c1ccccc1 | – | > 100 mg/kg | > 1000 mg/kg | 7.6 mg/kg | – |
| CN(C(=O)CNC(=O)c1ccccc1)c1ccc(Cl)cc1C(=O)c1ccccc1Cl | – | > 100 mg/kg | > 1000 mg/kg | 2.9 mg/kg | – |
| CNCC(=O)NCC(=O)N(C)c1ccc(Cl)cc1C(=O)c1ccccc1Cl | 1.55 mg/kg | – | > 1000 mg/kg | – | – |
| CN(C(=O)CNC(=O)CN1CCC(O)(c2ccc(Cl)cc2)CC1)c1ccc(Cl)cc1C(=O)c1ccccc1Cl | – | > 100 mg/kg | > 1000 mg/kg | 27 mg/kg | – |
| CC(=O)NCC(=O)N(C)c1ccc(Cl)cc1C(=O)c1ccccc1Cl | – | 58 mg/kg | > 1000 mg/kg | 2.3 mg/kg | – |
| CCCCCCC(=O)NCC(=O)N(C)c1ccc(Cl)cc1C(=O)c1ccccc1Cl | – | 70 mg/kg | > 1000 mg/kg | 1.9 mg/kg | – |
| CN(C)CC(=O)NCC(=O)N(C)c1ccc(Cl)cc1C(=O)c1ccccc1Cl | – | 26 mg/kg | > 1000 mg/kg | 2.6 mg/kg | – |
| NCC(=O)NCC(=O)Nc1ccc([N+](=O)[O-])cc1C(=O)c1ccccc1 | – | 24.8 mg/kg | > 1000 mg/kg | 4.82 mg/kg | – |
| CN(C(=O)CNC(=O)CN1CCN(c2ccccc2)CC1)c1ccc(Cl)cc1C(=O)c1ccccc1Cl | – | > 100 mg/kg | > 1000 mg/kg | 75 mg/kg | – |
| CC(C)NCC(=O)NCC(=O)N(C)c1ccc(Cl)cc1C(=O)c1ccccc1Cl | – | 13 mg/kg | 750 mg/kg | 1 mg/kg | – |

| SMILES | ED50 [1] | ED50 [2] | LD50 [3] | ED50 [4] | LD50 [5] |
| --- | --- | --- | --- | --- | --- |
| CN1CCN(CC(=O)NCC(=O)N(C)c2ccc(Cl)cc2C(=O)c2ccccc2Cl)CC1 | – | > 100 mg/kg | > 1000 mg/kg | 59 mg/kg | – |
| CN(C(=O)CNC(=O)CN1CCOCC1)c1ccc(Cl)cc1C(=O)c1ccccc1Cl | – | > 100 mg/kg | > 1000 mg/kg | 14 mg/kg | – |
| CC(C)C(=O)NCC(=O)N(C)c1ccc(Cl)cc1C(=O)c1ccccc1Cl | – | > 100 mg/kg | > 1000 mg/kg | 6 mg/kg | – |
| CN(C(=O)CNC(=O)Cc1ccccc1)c1ccc(Cl)cc1C(=O)c1ccccc1Cl | – | > 100 mg/kg | > 1000 mg/kg | 35 mg/kg | – |
| NC(C(=O)NCC(=O)Nc1ccc(Cl)cc1C(=O)c1ccccc1)c1ccccc1 (stereo not given) | – | > 100 mg/kg | > 1000 mg/kg | 28 mg/kg | – |
| CCCCC(=O)NCC(=O)N(C)c1ccc(Cl)cc1C(=O)c1ccccc1Cl | – | 90 mg/kg | > 1000 mg/kg | 1.3 mg/kg | – |
| CC(=O)NCC(=O)Nc1ccc(Cl)cc1C(=O)c1ccccc1Cl | – | > 100 mg/kg | > 1000 mg/kg | > 100 mg/kg | – |
| CN(C(=O)CNC(=O)CNCCc1ccccc1)c1ccc(Cl)cc1C(=O)c1ccccc1Cl | – | 86 mg/kg | > 1000 mg/kg | 1.6 mg/kg | – |
| CN(C(=O)CNC(=O)CN)c1ccc([N+](=O)[O-])cc1C(=O)c1ccccc1 | 0.28 mg/kg | 2.94 mg/kg | – | – | – |
| CN(C(=O)CNC(=O)CN1CCCCC1)c1ccc(Cl)cc1C(=O)c1ccccc1Cl | – | > 100 mg/kg | > 1000 mg/kg | 7.5 mg/kg | – |
| CCN(CC)CC(=O)NCC(=O)N(C)c1ccc(Cl)cc1C(=O)c1ccccc1Cl | – | 34 mg/kg | > 1000 mg/kg | 2.2 mg/kg | – |
| CCC(=O)NCC(=O)N(C)c1ccc(Cl)cc1C(=O)c1ccccc1Cl | – | 36 mg/kg | > 1000 mg/kg | 1.4 mg/kg | – |
| CC(=O)NCC(=O)Nc1ccc(Cl)cc1C(=O)c1ccccc1 | – | > 100 mg/kg | > 1000 mg/kg | 37 mg/kg | – |
| CNC1=Nc2ccc(Cl)cc2C(c2ccccc2)=[N+]([O-])C1 [CHLORDIAZEPOXIDE] | – | – | 1080 mg/kg | – | – |
| CN(C(=O)CNC(=O)CN)c1ccc(Cl)cc1C(=O)c1ccccc1Cl [LORZAFONE ANHYDROUS] | – | 27.7 mg/kg | > 1000 mg/kg | 0.58 mg/kg | – |
| O=C1CN=C(c2ccccc2)c2cc([N+](=O)[O-])ccc2N1 [NITRAZEPAM] | – | 4.25 mg/kg | – | 0.23 mg/kg | – |
